# procasp3 activ = activators of human procaspase-3. recombinant procaspase-3 D3A, Ac-DEVD-pNA absorbance 405 nm. activation, % at 8.5 µM. 330,000 tested, 0.11% active. P42574. AID 463141;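 active means activation above the mean of all tested compounds plus 3 SD, cut at about 21% in these data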;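 further: 0% = DMSO alone and 100% = DMSO wells spiked with extra 5 µM PC-3 D3A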
# Target sequence (P42574 whole entry D9A/D28A/D175A): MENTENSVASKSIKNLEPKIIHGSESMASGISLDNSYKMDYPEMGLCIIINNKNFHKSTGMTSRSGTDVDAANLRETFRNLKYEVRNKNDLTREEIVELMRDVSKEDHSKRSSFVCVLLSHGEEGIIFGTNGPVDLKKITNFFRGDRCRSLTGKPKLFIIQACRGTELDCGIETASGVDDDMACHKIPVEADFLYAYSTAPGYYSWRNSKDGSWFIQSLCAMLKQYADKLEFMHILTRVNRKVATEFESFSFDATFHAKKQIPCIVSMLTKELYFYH
#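 material = Procaspase-3 D3A mutant | probe or stimulus = Ac-DEVD-pNA | compound = single dose, 8.5 µM nominal compound, 0.8% DMSO | timing = 1 h preincubation, 2 h reaction | measured by = 405 nm absorbance of p-nitroaniline, reads at 0 and 120 min | benchmarks = DMSO-only low control, 5 µM PC-3 D3A high control | repeats = singlicate, each compound tested once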
# FXN GAA850 act = frataxin GAA850 promoter activation; HEK293 lucGAA850 FXN promoter luciferase reporter, 24 h; percent of 10 µM SAHA response; activation, % at 6 µM; 360,000 tested, 0.56% active; AID 540364;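 active means activation above the average of all compounds screened plus 3 SD, cutoff fixed separately per campaign, cut at about 7.5% in these data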;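 further: 0% = DMSO wells and 100% = 10 µM SAHA wells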
# procasp7 counter = activates human procaspase-7, counter-screen for procaspase-3 activators; P55210; recombinant procaspase-7, Ac-DEVD-pNA absorbance 405 nm; D23A/D198A/D206A triple mutant, cannot self-cleave; scale: DMSO 0, 5 µM enzyme 100; activation, % at 8.5 µM; 330,000 tested, 0.093% active; AID 463210;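 active means percent activation above the screen-wide mean plus 3 SD, cut at about 25% in these data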
#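 Replicates: singlicate. Assay system: Procaspase-7 triple mutant (PC-7 D3A). Signal: 405 nm absorbance of p-nitroaniline. Times: 1 h preincubation, 2 h reaction. Buffer or medium: Zinc-free HEPES pH 7.4 with 300 mM NaCl, 0.01% Triton X-100. Also added: DEVD-pNA substrate. Benchmarks: DMSO wells as 0%, DMSO with 5 µM added PC-7 as 100%.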
# proCasp7 act trip = counter-screen: procaspase-7 (human) activation in triplicate; shares compounds with procasp3 activ; recombinant procaspase-7, Ac-DEVD-pNA absorbance; asp23/198/206-to-Ala mutant, cannot self-cleave; activation, % at 8.5 µM; 210 tested, under 10 active; AID 488941;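 active means mean activation above a set limit taken from an earlier procaspase-7 screen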;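 further: 0% = DMSO wells and 100% = DMSO plus 5 µM procaspase-7 enzyme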
# procasp3 conf = procaspase-3 (human) activation, confirmed. shares compounds with procasp3 activ. recombinant PC-3 D3A, Ac-DEVD-pNA absorbance 405 nm; 100% is higher-enzyme control. activation, % at 8.5 µM. 210 tested, 10% active. AID 488954;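 active means mean activation above a set limit carried over from the earlier primary screen, cut at about 22% in these data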
# * marks the source's active call; other numbers are inactive results; . = not tested or not shown. In the library only some 0.7% were active in any assay of this set; here they are far more common.
SMILES,procasp3 activ,FXN GAA850 act,procasp7 counter,proCasp7 act trip,procasp3 conf
Cn1c(-c2ccc(C=O)s2)nc2c3ccccc3c3ccccc3c21,46.1*,-1.7,-22.8,-20.9,-13.6
Cc1c(O)ccc2c(CN3CCOCC3)cc(=O)oc12,21.5*,0.7,21.8,-19.4,-12.9
CCCCn1c(N)c(N(CC(C)C)C(=O)C2CC(=O)N(c3ccc(C)cc3)C2)c(=O)[nH]c1=O (stereo unspecified),22.2*,0.8,-6.8,-0.7,4.7
CCCCNC(=O)c1ccccc1SCC(=O)NC1CCCCCCC1,-5.0,-0.7,-3.6,.,.
CCc1nc2sc(C(C)=O)c(N)c2c2c1CCCC2,-20.3,-1.2,-21.0,.,.
CCc1cc(-c2n[nH]c(C)c2-c2ccccc2Cl)c(O)cc1OC,2.9,3.0,4.0,.,.
COCCNc1nc(SC)nc2sc3c(c12)CCN(C)C3,3.2,0.9,4.9,.,.
Cc1ccc(OCc2cc(C(=O)N(C)Cc3cnn(-c4ccccc4C)c3)no2)cn1,23.1*,1.9,6.3,1.3,6.7
CCCCCc1nnc(N)s1,5.9,3.5,9.7,.,.
Cc1ccc(C)n1-c1ccc(-c2nnco2)cc1,-8.6,-0.2,2.9,.,.
CC(=O)c1cccc(NS(=O)(=O)c2ccc(N/C=C\C(=O)c3ccc(C)cc3)cc2)c1,37.9*,-0.2,22.2,-0.9,1.0
O=C(N/N=C/c1ccc(Cl)cc1Cl)c1n[nH]c2c1CCCC2,8.0,-3.2,6.8,.,.
O=C(CN1C(=O)c2cccc3cccc1c23)NCc1ccc2c(c1)OCO2,29.1*,1.1,2.4,2.1,1.7
NC(=O)c1cc(S(=O)(=O)NCCc2ccc(S(N)(=O)=O)cc2)cs1,-1.8,-0.9,-0.6,.,.
Cc1cc(C(=O)N/N=C/C=C/c2cccc([N+](=O)[O-])c2)n[nH]1,-1.1,-0.5,-4.3,.,.
Cc1ccc(S(=O)(=O)N(CC(=O)N2CCC(C)CC2)c2ccccc2)cc1,22.9*,1.0,0.7,2.3,4.9
Cc1ccc(NC(=O)CSc2nnc(-c3cccnc3)o2)c(C)c1,23.3*,0.9,1.8,-17.3,-5.3
CC1CCC(NC(=O)CN2C(=O)c3cccnc3Oc3ccc(Cl)cc32)CC1 (stereo unspecified),2.6,0.2,2.9,.,.
CN(C)c1ccc(NC(=O)CN2C(=O)c3ccccc3C2=O)cc1,-7.1,0.5,1.2,.,.
COc1cccc(-c2cc(C(=O)Nc3ccc(N(C)C(C)=O)cc3)c3cc(Br)ccc3n2)c1,1.6,-0.6,2.9,.,.
COc1cccc(C2/C(=C(\O)c3ccc4c(c3)OCCO4)C(=O)C(=O)N2CCCN2CCOCC2)c1OC (stereo unspecified),0.0,-0.6,4.3,.,.
CCCOc1ccc(F)cc1-c1cc(C(=O)NCCOC)[nH]n1,.,0.1,.,.,.
O=C(O)c1ccc(N2N=C(c3ccccc3)CC2c2ccccc2)cc1 (stereo unspecified),3.6,1.5,-4.9,.,.
CCOc1ccccc1NC(=O)COc1coc(CN2CCc3ccccc3C2)cc1=O,21.6*,-0.1,7.1,3.1,6.0
Cc1c(Cc2ccccc2)sc(/N=C/c2c(O)ccc3ccccc23)c1C(N)=O,31.9*,1.8,10.2,9.0,25.7*
SMILES,procasp3 activ,FXN GAA850 act,procasp7 counter,proCasp7 act trip,procasp3 conf
COc1cc(Cl)ccc1OCc1cc(C(=O)N(C)CCc2cnn(C)c2)no1,3.8,5.0,-7.1,.,.
Cc1cc(C)n2c(=O)c3ccc(Cl)cc3nc2c1C#N,-25.0,0.4,-42.2,.,.
O=[N+]([O-])c1ccc(Cl)cc1Sc1nc2ccccc2o1,-4.9,1.2,0.5,.,.
CC1(C)Cc2c(c(N3CCCC3)nc3sc(C(=O)Nc4ccccc4)c(N)c23)CO1,22.9*,1.8,3.1,39.3*,67.7*
O=Cc1ccc(N2CCCC2)c([N+](=O)[O-])c1,-1.8,0.5,-2.3,.,.
COc1ccc(C2=NN(C(=O)COc3ncnc4ccccc34)C(c3ccco3)C2)cc1 (stereo unspecified),1.8,3.2,5.1,.,.
NS(=O)(=O)c1ccc(CCNC(=O)c2ccc(Cn3c(=O)[nH]c4ccccc4c3=O)cc2)cc1,-5.9,1.0,1.5,.,.
Cc1cc(=O)oc2cc(O)ccc12,24.4*,-0.7,19.6,-21.4,-12.5
